Data on three molecules can be found in publication PMC3417325 (FEBS letters, 2010).

The subject of one experiment is S. aureus. To be noted: cited from earlier work.
Experiment [1] can be described thus: SPR, HNP1 peptides on soluble Lipid II immobilized on the chip surface. It is filed as binding. The following applies: peptide at 0.1, 1 or 10 µM, supplemental Figure 1. The gist of the method:
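The ligand was short-chain, water-soluble farnesyl (three-isoprene) Lipid II, made with M. flavus vesicles, C18 HPLC-purified and confirmed by mass spectrometry. Signals were corrected by subtracting a control flow-cell.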
For orientation: Surface plasmon resonance follows binding to a sensor surface in real time, without labels.

Experiment [2] can be described thus: ANTS/DPX leakage assay from LUVs. A digest of the protocol: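 LUVs (250 nm, 600 µM final lipid) were loaded with 12.5 mM ANTS and 45 mM DPX by freeze-thaw and 0.4-µm extrusion, then gel-filtered. Buffer was high-salt (5 mM HEPES, 100 mM NaCl, pH 7.4) or low-salt (10 mM NaCl). Twofold defensin dilutions were added, with a water blank and 0.25% Triton X-100 for 100%. Ex 353/Em 515 nm; % leakage = (Ft−F0)/(F100−F0)×100.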

In experiment [3] the test system is Staphylococcus aureus ATCC 29213. It is filed as cell-based. To be noted: peptide 256 and 128 µg/ml, 15 min exposure, growth monitored 12 h.

Ends that are not written are not given here.

Regarding “HNP4: fourth α-defensin discovered in neutrophils (VCSCRLVFCRRTELRVGNCLIGGVSFTYCCTRV; disulfide (positions not given here); ends not checked; UniProt P12838 64-96, looked up)”, the “Activity against Gram-positive bacteria / bactericidal activity” value in the experiment on S. aureus was “ineffective against Gram-positive bacteria”.
Turning to Human Neutrophil Peptide 1 [HNP1], the “Binding of peptide to immobilized soluble Lipid II” value in experiment [1] was “bound Lipid II dose-dependently”. Further, the “Leakage from LUVs with increasing content of POPG” value in experiment [2] (POPC:POPG = 1:0, 3:2, 2:3, 0:1, HNP1 0.19 to 100 µg/ml, 1 h, triplicate) was “increasingly pronounced”. The “Membrane activity (leakage from POPG LUVs)” value in experiment [2] (POPG LUVs, panel of six α-defensins, high and low salt, over 24 h (Figure 1)) is reported as “reduced”. Moreover, in experiment [3], the “Bacterial growth after exposure to HNP1” value was “bacterial growth did not measurably recover”. In the experiment on S. aureus, the “Activity against Gram-positive bacteria / bactericidal activity” value was “potently bactericidal”.

B1: HD-5: human α-defensin stored in granules of Paneth cells (peptide, UniProt Q01523 20-94, looked up)
Defensin alpha 5: ESLQERADEATTQKQSGEDNQDLAISFAGNGLSALRTSGSQARATCYCRTGRCATRESLSGVCEISGRLYRLCCR
modifications: Defensin-5
Take B1: the “Activity against Gram-positive bacteria / bactericidal activity” value in the experiment with S. aureus was “potently bactericidal”.
